From ChEMBL document CHEMBL1131232, “New azole antifungals. 3. Synthesis and antifungal activity of 3-substituted-4(3H)-quinazolinones” (J Med Chem, 1998)
≈ marks a conversion by molar mass, not a printed value.

What was measured:
[1] = In vitro antifungal activity against 6 filamentous fungi; assay type: functional; conditions: read-out: MIC
In short: (§1)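 Agar dilution on Kimmig's agar with 0.5% glycerol, using ATCC strains or clinical isolates. Drug stocks were 800 μg/mL in 50% ethanol, tested as 2-fold dilutions from 80 to 0.03 μg/mL. Inocula were 10⁵ cfu/mL. […] Geometric means took >80 as 160 and ≤0.03 as 0.03.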

Candida albicans [2] = experiment: (§2) In vivo antifungal activity against murine candidosis model after peroral administration with 2.5 mg/kg at various time intervals. (percent protection for 100% mortality with fluconazole-treated group.); assay type: functional; conditions: route oral
In short: (§3)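 Groups of 10 male mice were infected iv with 0.2 mL of C. albicans at 2 to 8×10^7 cfu/mL. Drug was given orally as a suspension in 1% Tween + 0.2% carboxymethylcellulose at 1, 4 and 24 h post-infection; controls got vehicle only. Survival was scored on days 3, 5, 7 and 9. Read-out was % survival on the day all untreated controls died, or on the day all mice given fluconazole at the same dose died.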

Candida albicans [3] = experiment: (§4) In vivo antifungal activity against murine candidosis model after peroral administration with 2.5 mg/kg at various time intervals. (percent protection for 100% mortality with untreated group); assay type: functional; conditions: route oral; in short: as §3
[4] = In vitro for antifungal activity against 10 yeasts; assay type: functional; conditions: read-out: MIC; in short: as §1
Candida albicans [5] = experiment: In vivo antifungal activity against murine candidosis model after peroral administration with 0.5 mg/kg at various time intervals. (percent protection for 100% mortality with fluconazole-treated group.); assay type: functional; conditions: route oral; in short: as §3
Candida albicans [6] = experiment: In vivo antifungal activity against murine candidosis model after peroral administration with 0.5 mg/kg at various time intervals. (percent protection for 100% mortality with untreated group); assay type: functional; conditions: route oral; in short: as §3
Mus musculus [7] = experiment: as §2; assay type: functional; conditions: route oral; in short: as §3
Mus musculus [8] = experiment: as §4; assay type: functional; conditions: route oral; in short: as §3
Candida albicans [9] = experiment: Tested in vivo for anti-candida activity in mice model 1 (dose:0.5 mg/kg, fluconazole-treated group); assay type: functional
Candida albicans [10] = experiment: Tested in vivo for anti-candida activity in mice model 1 (dose: 0.5 mg/kg, untreated group).; assay type: functional
Mus musculus [11] = experiment: In vivo antifungal activity against murine candidosis model after peroral administration with 0.25 mg/kg at various time intervals. (percent protection for 100% mortality with untreated group); assay type: functional; conditions: route oral; in short: as §3
Mus musculus [12] = experiment: In vivo antifungal activity against murine candidosis model after peroral administration with 0.25 mg/kg at various time intervals. (percent protection for 100% mortality with fluconazole-treated group.); assay type: functional; conditions: route oral; in short: as §3
[13] = Half-life in rats after iv administration; assay type: ADME, organism-based; conditions: rat, in vivo
Candida albicans [14] = experiment: The compound was tested in vitro for antifungal activity against Candida albicans.; assay type: functional; in short: as §1
Rattus norvegicus = experiment: In vivo activity against disseminated aspergillosis (liver) in immunocompromized rat model at a dose of 2 mg/kg, bid, po; assay type: functional
Oryctolagus cuniculus [15] = experiment: In vivo antifungal activity against systemic candidosis in rabbit lung at a dose of 12.5 mg/kg, qd, po.; assay type: functional
In short: (§5)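 Groups of 10 male New Zealand rabbits were infected iv with C. albicans (1.2×10^7 cfu/kg). Drug was given orally as a suspension in 1% Tween 80 + 0.2% carboxymethylcellulose 4 h post-infection, then qd for 6 more days; controls got vehicle. On day 7, kidney or lung was homogenized in saline and plated on Sabouraud agar (37 °C, 7 days). Read-out was log cfu/g wet tissue.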

Oryctolagus cuniculus [16] = experiment: In vivo antifungal activity against systemic candidosis in rabbit kidney at a dose of 12.5 mg/kg, qd, po.; assay type: functional; in short: as §5
Mus musculus [17] = experiment: The compound was tested in vivo for anti-candida activity in mice model 2(dose: 1 mg/kg, untreated group).; assay type: functional
Mus musculus [18] = experiment: The compound was tested in vivo for anti-candida activity in mice model 2(dose :1 mg/kg,fluconazole-treated group); assay type: functional

Compound | MIC [1] | Protection (Candida albicans [2]) | Protection (Candida albicans [3]) | MIC [4] | further results
C[C@@H](NC(=O)c1ccc(Cl)cc1NC=O)[C@](O)(Cn1cncn1)c1ccc(F)cc1F | 0.9 mg/L (≈ 2 µM) | 0% | 0% | 0.3 mg/L (≈ 0.667 µM) | 
C[C@@H](NC(=O)c1ccc(Cl)cc1N)[C@](O)(Cn1cncn1)c1ccc(F)cc1F | 8.9 mg/L (≈ 21.1 µM) | 0% | 20% | 3.7 mg/L (≈ 8.77 µM) | 
C[C@@H](n1cnc2cc(Cl)ccc2c1=O)[C@](O)(Cn1ccnc1)c1ccc(F)cc1F | 28 mg/L (≈ 65 µM) | 0% | 0% | 2 mg/L (≈ 4.64 µM) | 
C[C@@H](n1cnc2cc(Sc3ccccc3)ccc2c1=O)[C@](O)(Cn1cncn1)c1ccc(F)cc1F | 2 mg/L (≈ 3.96 µM) |  |  | 0.7 mg/L (≈ 1.38 µM) | Protection (Candida albicans [5]): 0%; Protection (Candida albicans [6]): 0%
COc1cc2ncn([C@H](C)[C@](O)(Cn3cncn3)c3ccc(F)cc3F)c(=O)c2cc1OC | 80 mg/L (≈ 175 µM) | 0% | 0% | 7.6 mg/L (≈ 16.6 µM) | 
C[C@@H](n1cnc2cc(NCc3ccccc3)ccc2c1=O)[C@](O)(Cn1cncn1)c1ccc(F)cc1F | 11 mg/L (≈ 21.9 µM) |  |  | 1.2 mg/L (≈ 2.39 µM) | Protection (Candida albicans [5]): 0%; Protection (Candida albicans [6]): 40%
C[C@@H](N1CNc2cc(Cl)ccc2C1=O)[C@](O)(Cn1cncn1)c1ccc(F)cc1F | 2.8 mg/L (≈ 6.45 µM) | 0% | 30% | 0.8 mg/L (≈ 1.84 µM) | 
C[C@H](n1cnc2cc(Cl)ccc2c1=O)[C@@](O)(Cn1cncn1)c1ccc(F)cc1F | > 80 mg/L |  |  | 40 mg/L (≈ 92.6 µM) | Protection (Mus musculus [7]): 0%; Protection (Mus musculus [8]): 0%
CCC(CC)n1ncn(-c2ccc(N3CCN(c4ccc5ncn([C@H](C)[C@](O)(Cn6cncn6)c6ccc(F)cc6F)c(=O)c5c4)CC3)cc2)c1=O | 28 mg/L (≈ 39.4 µM) |  |  | 3.7 mg/L (≈ 5.21 µM) | Protection (Candida albicans [5]): 0%; Protection (Candida albicans [6]): 0%
C[C@@H](n1ncn(-c2ccc(OCC(F)(F)C(F)F)cc2)c1=O)[C@](O)(Cn1cncn1)c1ccc(F)cc1F | 8.9 mg/L (≈ 16.4 µM) |  |  | 2.6 mg/L (≈ 4.79 µM) | Protection (Candida albicans [9]): 100%; Protection (Candida albicans [10]): 100%
C[C@@H](NC(=O)c1ccc(C(F)(F)F)cc1)[C@](O)(Cn1cncn1)c1ccc(F)cc1F | 22 mg/L (≈ 50 µM) |  |  | 4.6 mg/L (≈ 10.4 µM) | Protection (Candida albicans [9]): 100%; Protection (Candida albicans [10]): 100%
C[C@@H](n1cnc2cc(OCC(F)(F)C(F)F)ccc2c1=O)[C@](O)(Cn1cncn1)c1ccc(F)cc1F | 18 mg/L (≈ 34.1 µM) |  |  | 0.4 mg/L (≈ 0.758 µM) | Protection (Candida albicans [5]): 100%; Protection (Candida albicans [6]): 100%
C[C@@H](n1cnc2cc(Cl)ccc2c1=O)[C@](O)(Cn1cncn1)c1ccccc1F | 1.1 mg/L (≈ 2.66 µM) | 0% | 20% | 0.7 mg/L (≈ 1.69 µM) | 
C[C@@H](n1cnc2c(Cl)cccc2c1=O)[C@](O)(Cn1cncn1)c1ccc(F)cc1F | 45 mg/L (≈ 104 µM) | 0% | 0% | 2.5 mg/L (≈ 5.79 µM) | 
COc1cccc2c(=O)n([C@H](C)[C@](O)(Cn3cncn3)c3ccc(F)cc3F)cnc12 | > 80 mg/L | 0% | 0% | 10 mg/L (≈ 23.4 µM) | 
C[C@@H](n1cnc2cc(S(=O)(=O)c3ccccc3)ccc2c1=O)[C@](O)(Cn1cncn1)c1ccc(F)cc1F | 8.7 mg/L (≈ 16.2 µM) |  |  | 1.2 mg/L (≈ 2.23 µM) | Protection (Candida albicans [5]): 0%; Protection (Candida albicans [6]): 0%
C[C@@H](n1cnc2cc(Cl)ccc2c1=O)[C@@](O)(Cn1cncn1)c1ccc(F)cc1F | > 80 mg/L |  |  | > 80 mg/L | Protection (Mus musculus [11]): 0%; Protection (Mus musculus [12]): 0%
C[C@@H](n1cnc2ncccc2c1=O)[C@](O)(Cn1cncn1)c1ccc(F)cc1F | > 80 mg/L |  |  | 43 mg/L (≈ 108 µM) | Protection (Mus musculus [7]): 0%; Protection (Mus musculus [8]): 0%
C[C@@H](n1cnc2cc(Cl)ccc2c1=O)[C@](O)(Cn1cncn1)c1ccc(Cl)cc1Cl | 1.6 mg/L (≈ 3.44 µM) | 0% |  | 0.2 mg/L (≈ 0.43 µM) | Protection (Mus musculus [8]): 80%
C[C@@H](n1cnc2cc(I)ccc2c1=O)[C@](O)(Cn1cncn1)c1ccc(F)cc1F | 0.9 mg/L (≈ 1.72 µM) |  |  | 0.3 mg/L (≈ 0.573 µM) | half-life [13]: > 48 h; MIC (Candida albicans [14]): < 0.03 mg/L; Protection (Candida albicans [5]): 0%; Protection (Candida albicans [6]): 100%
C[C@H](n1cnc2cc(Cl)ccc2c1=O)[C@](O)(Cn1cncn1)c1ccc(F)cc1F | 65 mg/L (≈ 151 µM) |  |  | 7.4 mg/L (≈ 17.1 µM) | Protection (Mus musculus [11]): 0%; Protection (Mus musculus [12]): 0%
C[C@@H]1[C@H](O)[C@@H](C)/C=C/C=C/C=C/C=C/C=C/C=C/C=C/[C@H](O[C@@H]2O[C@H](C)[C@@H](O)[C@H](N)[C@@H]2O)C[C@@H]2O[C@](O)(C[C@@H](O)C[C@@H](O)[C@H](O)CC[C@@H](O)C[C@@H](O)CC(=O)O[C@H]1C)C[C@H](O)[C@H]2C(=O)O [AMPHOTERICIN B] |  |  |  |  | Log cfu/g (Rattus norvegicus): 0.1
OC(Cn1cncn1)(Cn1cncn1)c1ccc(F)cc1F [FLUCONAZOLE] | > 80 mg/L |  |  | 30 mg/L (≈ 98 µM) | Protection (Candida albicans [10]): 100%; Log cfu/g (Oryctolagus cuniculus [15]): 1.44; Log cfu/g (Oryctolagus cuniculus [16]): 1.29
C[C@H]([C@](O)(Cn1cncn1)c1ccc(F)cc1F)S(C)(=O)=O [GENACONAZOLE] | 25 mg/L (≈ 75.5 µM) |  |  | 8.7 mg/L (≈ 26.3 µM) | Protection (Mus musculus [17]): 100%; Protection (Mus musculus [18]): 20%; Protection (Candida albicans [9]): 100%; Protection (Candida albicans [10]): 100%
CCC(C)n1ncn(-c2ccc(N3CCN(c4ccc(OC[C@@H]5CO[C@@](Cn6cncn6)(c6ccc(Cl)cc6Cl)O5)cc4)CC3)cc2)c1=O (stereo partly drawn) [ITRACONAZOLE] | 63 mg/L (≈ 89.3 µM) |  |  | 5.2 mg/L (≈ 7.37 µM) | Protection (Candida albicans [9]): 0%; Protection (Candida albicans [10]): 0%
C[C@@H](c1nc(-c2ccc(C#N)cc2)cs1)[C@](O)(Cn1cncn1)c1ccc(F)cc1F [RAVUCONAZOLE] | 0.8 mg/L (≈ 1.83 µM) |  |  | 0.3 mg/L (≈ 0.686 µM) | Protection (Mus musculus [17]): 20%; Protection (Mus musculus [18]): 0%; Protection (Candida albicans [9]): 0%; Protection (Candida albicans [10]): 50%
